Among the data in ChEMBL document CHEMBL4680104, “Structure-Based Optimization of Small-Molecule Inhibitors for the β-Catenin/B-Cell Lymphoma 9 Protein-Protein Interaction” (J Med Chem, 2018) are inhibition, Activity and fold induction values, retold here.

Activity calls are given as the source filed them. The calls are words filed in the database; no cut-off is given here.

Data set [1] has as its target beta-catenin-B-cell lymphoma 9 protein complex (Homo sapiens) (UniProt P35222+O00512). The data set is described as follows: Inhibition of protein interaction between full-length beta-catenin (unknown origin) / full-length BCL9 (unknown origin) in human HCT-116 cell lysates incubated for 4 hrs by co-immunoprecipitation assay. Format: subcellular. An outline of the steps: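 HCT116 cells were lysed in 50 mM Tris pH 7.4, 150 mM NaCl, 1% NP-40, 2 mM EDTA and protease inhibitors. Lysates were incubated with a range of inhibitor concentrations for 4 h at 4 °C and precleared on protein A/G agarose. β-Catenin was immunoprecipitated overnight at 4 °C and captured on A/G beads for 3 h. Beads were washed five times and run on 8% SDS-PAGE. Blots were probed for BCL9 and E-cadherin.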

For data set [2], the system named is SW480. The data set can be described thus: Cytotoxic activity in human SW480 cells at 800 uM incubated for 4 hrs by LDH release assay. Type of data set: cell-based. To be noted: sw480, 4 h. The procedure, abridged:
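SW480 cells were seeded at 2 × 10^4 cells/well and kept overnight at 37 °C. They were then exposed to a range of inhibitor concentrations for 4 h. LDH in the culture supernatant was measured with a diagnostic kit by absorbance at 490 nm. Percent cytotoxicity was calculated from experimental release against maximum release, with background subtracted. Run in triplicate.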
For orientation: Release of lactate dehydrogenase indicates damage to the cell membrane.

A short description of data set [3]: Effect on HPRT mRNA expression in human SW480 cells at 1 uM incubated for 24 hrs by qPCR analysis relative to control. Format: ADME, cell-based. Particulars: read-out: FC. An outline of the steps:
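SW480 cells at 1 × 10^6/mL were treated with inhibitor for 24 h. Total RNA was extracted with TRIzol and cDNA made by first-strand synthesis. SYBR green qPCR used human HPRT primers, with CT values normalised to GAPDH as internal reference. Performed in triplicate.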

The test system of data set [4] is SW480. The data set is described as follows: Effect on E-cadherin-bound beta-catenin levels in human SW480 cells at 2 to 8 uM incubated for 24 hrs by Western blot analysis. Format: functional, cell-based. To be noted: dose 2-8 µM. The procedure, abridged:
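SW480 cells at 1 × 10^6 cells/mL were treated with a range of inhibitor concentrations for 24 h. Cells were lysed in Tris/NaCl/NP-40/deoxycholate/SDS buffer with protease inhibitors. Lysates were run on 8% SDS-PAGE and blotted to nitrocellulose. Blots were probed overnight at 4 °C for total β-catenin (mostly the E-cadherin-bound pool), active β-catenin (dephosphorylated S37/T41), cyclin D1, c-myc and β-tubulin. Detection used infrared secondary antibodies. Duplicate.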
In general terms: In western blotting, separated proteins are transferred to a membrane and probed.

In the case of `Cl.Cl.O=C(Nc1ccc(O[C@@H]2CCNC2)c(-c2cccc(-c3nn[nH]n3)c2)c1)c1ccc(O[C@H]2CCNC2)c(-c2ccc(F)c(F)c2)c1`, the inhibition result in data set [1] was “Dose-dependent effect”. Also, in the data set on SW480 [2], the Activity entry is “Non-Toxic”.
`Cl.Cl.O=C(Nc1ccc(O[C@H]2CCNC2)c(-c2ccc(F)cc2)c1)c1ccc(O[C@H]2CCNC2)c(-c2ccc3ccsc3c2)c1`: the fold induction at 1 µM in data set [3] stood at 1.09. For the same compound, in the data set on SW480 [4], the outcome was inactive.
